Square brackets hold non-standard residues; d marks the D form. Peptide text beside a SMILES is read from it. pT = C[C@@H](OP(=O)(O)O)[C@H](N)C(=O)O; pS = N[C@@H](COP(=O)(O)O)C(=O)O
Columns and labels:
[1] = tested on: polo-box domain (PBD) of polo-like kinase 1 (Plk1), wild-type (His6-PBD345-603 WT); assay: fluorescence-based thermal stability; format: binding, human; details: for Thermal shift, Δ: difference between wild-type and Y417A/Y421A thermal shifts
Summary of the method: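 Fluorescence-based thermal stability screen of phosphorylated test peptides derived from PBIP1 and TCERG1, run in parallel on wild-type Plk1 polo-box domain and on the Y417A/Y421A double mutant. The mutant was designed to weaken binding at the hydrophobic pocket, so the wild-type-minus-mutant shift reports pocket involvement.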

[2] = target: polo-box domain (PBD) of Plk1, His6-PBD345-603 (Homo sapiens, UniProt P53350); assay: isothermal titration calorimetry; format: binding
Sequence of polo-box domain (PBD) of Plk1, His6-PBD345-603 (P53350 345-603): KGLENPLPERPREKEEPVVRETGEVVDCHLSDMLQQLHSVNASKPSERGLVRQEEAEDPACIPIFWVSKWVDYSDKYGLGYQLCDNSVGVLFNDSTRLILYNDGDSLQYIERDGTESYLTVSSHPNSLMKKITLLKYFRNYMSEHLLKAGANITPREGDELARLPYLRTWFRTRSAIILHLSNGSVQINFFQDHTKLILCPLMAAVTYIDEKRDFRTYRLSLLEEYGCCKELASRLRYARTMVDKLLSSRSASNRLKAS

[3] = tested on: PBD of human Plk1 (GPLGSPEF-PBD371-594); assay: X-ray crystal structure of peptide in complex with PBD; format: binding; details: crystal structures 3P36 (DPPLHSpTA), 3P37 (FDPPLHSpTA), 3Q1I (FMPPPMSpSM)

## CC(=O)N[C@@H](CC(=O)O)C(=O)N1CCC[C@H]1C(=O)N1CCC[C@H]1C(=O)N[C@@H](CC(C)C)C(=O)N[C@@H](Cc1c[nH]cn1)C(=O)N[C@@H](CO)C(=O)N[C@H](C(=O)N[C@@H](C)C(N)=O)[C@@H](C)OP(=O)(O)O [DPPLHSpTA] (Ac-DPPLHS[pT]A-NH2)
[1]
  Thermal shift, Δ: −0.4 °C
[2]
  Kd: 2140 nM

## CC(=O)N[C@@H](C)C(=O)N[C@@H](CC(=O)O)C(=O)N1CCC[C@H]1C(=O)N1CCC[C@H]1C(=O)N[C@@H](CC(C)C)C(=O)N[C@@H](Cc1c[nH]cn1)C(=O)N[C@@H](CO)C(=O)N[C@H](C(=O)N[C@@H](C)C(N)=O)[C@@H](C)OP(=O)(O)O [ADPPLHSpTA] (Ac-ADPPLHS[pT]A-NH2)
[1]
  Thermal shift, Δ: −0.2 °C
[2]
  Kd: 1320 nM

## CC(=O)N[C@@H](Cc1ccccc1)C(=O)N[C@@H](CC(=O)O)C(=O)N1CCC[C@H]1C(=O)N1CCC[C@H]1C(=O)N[C@@H](CC(C)C)C(=O)N[C@@H](Cc1c[nH]cn1)C(=O)N[C@@H](CO)C(=O)N[C@H](C(=O)N[C@@H](C)C(N)=O)[C@@H](C)OP(=O)(O)O [FDPPLHSpTA] (Ac-FDPPLHS[pT]A-NH2)
[1]
  Thermal shift, Δ: 4.3 °C
[1]; wild-type PBD versus Y417A/Y421A mutant
  difference in thermal shifts between wild-type and mutant protein (in words): significant difference in thermal shifts
[2]
  Kd: 250 nM
[2]; ITC, 25 °C, compared with peptides without Phe71
  affinity by ITC (in words): increased affinity

## CSCC[C@H](NC(=O)[C@H](COP(=O)(O)O)NC(=O)[C@H](CO)NC(=O)[C@H](CCSC)NC(=O)[C@@H]1CCCN1C(=O)[C@@H]1CCCN1C(=O)[C@@H]1CCCN1C(=O)[C@H](CCSC)NC(=O)[C@H](Cc1ccccc1)NC(C)=O)C(N)=O [FMPPPMSpSM] (Ac-FMPPPMS[pS]M-NH2)
[1]
  Thermal shift, Δ: 0.0 °C
[3]
  hydrophobic pocket binding in crystal structure (in words): lack of hydrophobic pocket binding
[2]
  Kd: 515000 nM

Reference: article PMC3555362 (Angewandte Chemie (International Ed. in English), 2011)
